The values that follow come from ChEMBL document CHEMBL3244345, “Cytostatic quinones. 3. Synthesis of benzotriazolequinones by a new oxidation with m-chloroperbenzoic acid. Biochemical studies” (1978).

≈ marks a conversion by molar mass, not a printed value. Calls of active or inactive are those of the source. No cut-off for these calls is given here.

In test [1] the test system is Ehrlich. Put plainly: Inhibition of DNA synthesis in mouse Ehrlich ascite carcinoma cells assessed as incorporation of [3H]thymidine after 1.5 hrs by liquid scintillation spectrophotometer. Format: functional, cell-based. In outline:
(§1)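 Ehrlich ascites cells were taken from mice bearing 7-day nonbloody tumors, washed in saline, and resuspended at 5×10⁵ cells/mL in Eagle Spinner medium with 10% fetal calf serum. They were stirred 1.5 h at 37 °C with compound and one labelled precursor: [¹⁴C]glucose 0.2 μCi, [³H]thymidine 0.1 μCi, [³H]uridine 0.5 μCi, or [³H]proline. Then 1 mL samples were diluted in cold saline and pelleted.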

The test system of test [2] is Ehrlich. Briefly: Inhibition of [3H]glucose uptake in mouse Ehrlich ascite carcinoma cells after 1.5 hrs by liquid scintillation spectrophotometer. Format: functional, cell-based. The conditions noted are these: in the assay text read “[14C]glucose” for “[3H]glucose”. The essentials:
as §1

Test [3] relates to Ehrlich. Briefly: Inhibition of protein synthesis in mouse Ehrlich ascite carcinoma cells assessed as incorporation of [3H]proline after 1.5 hrs by liquid scintillation spectrophotometer. Format: functional, cell-based. In outline: as §1
For another test, the system named is HeLa. Briefly: Cytostatic activity against human HeLa cells assessed as growth inhibition after 72 hrs by colorimetric method. Format: functional. Conditions: read-out: ED50 (the source's name). The essentials: (§2)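 HeLa or KB cells at 10⁵ cells/mL in Minimal Medium Eagle with 10% fetal calf serum were incubated at 37 °C in Leighton tubes. After the cells attached (2-3 h), compound was added in sterile saline with 0.05% Tween 80, making up 10% of the final volume. After 72 h at 37 °C, growth was read as cell protein (Oyama–Eagle colorimetric method). 6-Mercaptopurine was the positive control. ED₅₀ was derived.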

The test system of a further test is KB. Briefly: Cytostatic activity against human KB cells assessed as growth inhibition after 72 hrs by colorimetric method. The conditions noted are these: read-out: ED50 (the source's name). The format is functional. In outline:
as §2

The test system of test [4] is Ehrlich. Briefly: Inhibition of RNA synthesis in mouse Ehrlich ascite carcinoma cells assessed as incorporation of [3H]uridine after 1.5 hrs by liquid scintillation spectrophotometer. Format: functional, cell-based. In outline:
as §1

Test [5] has as its system Ehrlich. Briefly: Irreversible inhibition of protein synthesis in mouse Ehrlich ascite carcinoma cells assessed as incorporation of [3H]proline at 10 ug/ml after 1.5 hrs by liquid scintillation spectrophotometer. Format: functional, cell-based. In outline:
(§3)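 For reversibility, Ehrlich ascites cells were preincubated 1.5 h at 37 °C with or without 10 μg/mL quinone. They were washed in saline at room temperature and resuspended in fresh Eagle Spinner medium. They were then incubated at 37 °C with radiolabelled glucose, thymidine, uridine or proline at the same amounts as the direct assay. Samples were taken over time to follow incorporation.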

The test system of test [6] is Ehrlich. Briefly: Irreversible inhibition of [3H]glucose uptake in mouse Ehrlich ascite carcinoma cells at 10 ug/ml after 1.5 hrs by liquid scintillation spectrophotometer. The format is functional, cell-based. The conditions noted are these: in the assay text read “[14C]glucose” for “[3H]glucose”. The essentials:
as §3

For test [7], the system named is Ehrlich. Briefly: Irreversible inhibition of DNA synthesis in mouse Ehrlich ascite carcinoma cells assessed as incorporation of [3H]thymidine at 10 ug/ml after 1.5 hrs by liquid scintillation spectrophotometer. The format is functional, cell-based. The essentials:
as §3

For test [8], the system named is Ehrlich. Briefly: Irreversible inhibition of RNA synthesis in mouse Ehrlich ascite carcinoma cells assessed as incorporation of [3H]uridine at 10 ug/ml after 1.5 hrs by liquid scintillation spectrophotometer. Format: functional, cell-based. In outline: as §3

In the case of `COC(=O)Cn1nc2c(n1)C(=O)C(C)=C(C)C2=O`, the inhibition entry in the test on Ehrlich [1], in the test on Ehrlich [2], with Ehrlich [3] and with Ehrlich [4] was “Active” throughout. The EC50 in the test with HeLa turned out to be 1 µg/mL (≈ 4.01 µM); in the test on KB it was 4 µg/mL (≈ 16 µM).

`COC(=O)Cn1nc2c(n1)C(=O)C(C)=CC2=O`: the inhibition result in the test on Ehrlich [1], in the test on Ehrlich [2], with Ehrlich [5], with Ehrlich [6], with Ehrlich [7] and in the test on Ehrlich [3] was “Active” in each case. Further, the inhibition result in the test on Ehrlich [8] and with Ehrlich [4] was “Active” throughout. Also, the values for the EC50 in the test with HeLa and in the test on KB were 0.5 µg/mL (≈ 2.13 µM) and 1.5 µg/mL (≈ 6.38 µM), respectively.

On to `Sc1ncnc2nc[nH]c12` [MERCAPTOPURINE ANHYDROUS], for which the EC50 in the test with HeLa and in the test with KB was 0.1 µg/mL (≈ 0.657 µM) in each case.

As for `COC(=O)C(C)n1n[n+]([O-])c2cc(C)c(C)cc21` (stereo not given), the EC50 in the test on HeLa and in the test with KB was more than 100 µg/mL each time.

Take `COC(=O)C(C)n1nc2c(n1)C(=O)C(C)=C(C)C2=O` (stereo not given): the inhibition entry in the test on Ehrlich [1], in the test on Ehrlich [2], in the test with Ehrlich [3] and in the test with Ehrlich [4] was “Active” in each case. The EC50 came to 0.9 µg/mL (≈ 3.42 µM) in the test on HeLa and 3.5 µg/mL (≈ 13.3 µM) in the test on KB.

As to `CC1=CC(=O)c2nn(C)nc2C1=O`, the inhibition entry in the test on Ehrlich [1], in the test on Ehrlich [2], in the test with Ehrlich [3] and with Ehrlich [4] was “Active” in each case. The EC50 with HeLa is 0.3 µg/mL (≈ 1.69 µM); with KB it was 2.5 µg/mL (≈ 14.1 µM).

For `CC1=C(C)C(=O)c2nn(Cc3ccccc3)nc2C1=O`, the inhibition result in the test on Ehrlich [1], with Ehrlich [2], in the test with Ehrlich [3] and in the test with Ehrlich [4] was “Active” each time. Moreover, the EC50 with HeLa was determined as 0.8 µg/mL (≈ 2.99 µM); in the test on KB, 3.5 µg/mL (≈ 13.1 µM).

For `Cc1cc2c(cc1C)[n+]([O-])nn2Cc1ccccc1`, the EC50 with HeLa and in the test on KB was more than 100 µg/mL each time.

`Cc1cc2c(cc1C)[n+]([O-])nn2C`: the EC50 with HeLa and in the test with KB was more than 100 µg/mL in each case.

For the compound `COC(=O)Cn1n[n+]([O-])c2cc(C)c(C)cc21`, the EC50 in the test with HeLa and in the test on KB was more than 100 µg/mL in each case.

As for `CC1=C(C)C(=O)c2nn(C)nc2C1=O`, the inhibition result in the test on Ehrlich [1], with Ehrlich [2], with Ehrlich [3] and in the test with Ehrlich [4] was “Active” throughout. The figures for the EC50 in the test with HeLa and in the test with KB were 0.5 µg/mL (≈ 2.62 µM) and 3 µg/mL (≈ 15.7 µM), respectively.
